Activity calls are given as the source filed them. The rule behind the calls is not given here.
Tests used:
[1] = Inhibition of CHK2 at 1 uM by radiometric method
[2] = target: Mitogen-activated protein kinase kinase kinase kinase 3 (Homo sapiens) (UniProt Q8IVH8); experiment: Inhibition of MAP4K3 at 1 uM by KINOMEscan binding assay
[3] = target: Serine/threonine-protein kinase 10 (Homo sapiens) (UniProt O94804); experiment: Inhibition of LOK at 1 uM by KINOMEscan binding assay
[4] = target: Cyclin-dependent kinase 1 (Homo sapiens) (UniProt P06493); experiment: Inhibition of CDC2 at 1 uM by radiometric method
[5] = target: Serine/threonine-protein kinase mTOR (Homo sapiens) (UniProt P42345); experiment: Inhibition of mTOR at 1 uM by radiometric method
[6] = target: Epithelial discoidin domain-containing receptor 1 (Homo sapiens) (UniProt Q08345); experiment: Inhibition of DDR1 at 1 uM by KINOMEscan binding assay
[7] = target: T1, Macrophage colony-stimulating factor 1 receptor (Homo sapiens, UniProt P07333); experiment: Inhibition of CSF1R by radiometric method
T1 sequence (P07333 whole entry): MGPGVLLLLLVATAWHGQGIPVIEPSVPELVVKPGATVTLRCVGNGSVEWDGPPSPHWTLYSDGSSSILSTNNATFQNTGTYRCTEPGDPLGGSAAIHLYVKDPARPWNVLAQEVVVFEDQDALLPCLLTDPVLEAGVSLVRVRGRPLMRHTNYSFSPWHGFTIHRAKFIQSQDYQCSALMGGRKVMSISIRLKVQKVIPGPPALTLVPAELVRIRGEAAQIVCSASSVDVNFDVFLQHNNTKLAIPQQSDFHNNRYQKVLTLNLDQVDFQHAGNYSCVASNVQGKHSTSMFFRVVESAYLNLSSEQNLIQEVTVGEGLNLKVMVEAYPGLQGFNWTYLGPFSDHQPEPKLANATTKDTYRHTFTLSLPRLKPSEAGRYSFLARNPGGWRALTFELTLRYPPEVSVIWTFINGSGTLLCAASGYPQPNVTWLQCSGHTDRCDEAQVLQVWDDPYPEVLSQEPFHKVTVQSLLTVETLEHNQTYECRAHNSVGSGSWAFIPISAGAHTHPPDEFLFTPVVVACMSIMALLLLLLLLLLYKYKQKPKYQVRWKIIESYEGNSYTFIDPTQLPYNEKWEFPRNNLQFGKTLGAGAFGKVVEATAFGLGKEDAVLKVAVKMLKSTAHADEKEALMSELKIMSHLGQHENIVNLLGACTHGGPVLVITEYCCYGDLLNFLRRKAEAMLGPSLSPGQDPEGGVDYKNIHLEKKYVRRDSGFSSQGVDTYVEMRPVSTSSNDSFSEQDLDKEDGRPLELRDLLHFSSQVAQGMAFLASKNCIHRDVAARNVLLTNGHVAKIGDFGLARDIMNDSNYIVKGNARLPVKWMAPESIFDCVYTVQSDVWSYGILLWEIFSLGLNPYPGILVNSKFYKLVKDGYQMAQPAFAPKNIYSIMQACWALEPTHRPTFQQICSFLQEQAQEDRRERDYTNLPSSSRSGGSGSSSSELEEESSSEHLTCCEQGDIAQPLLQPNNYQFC

[8] = target: T2, Mast/stem cell growth factor receptor Kit (Homo sapiens, UniProt P10721); experiment: Inhibition of c-Kit by radiometric method
T2 sequence (P10721 whole entry): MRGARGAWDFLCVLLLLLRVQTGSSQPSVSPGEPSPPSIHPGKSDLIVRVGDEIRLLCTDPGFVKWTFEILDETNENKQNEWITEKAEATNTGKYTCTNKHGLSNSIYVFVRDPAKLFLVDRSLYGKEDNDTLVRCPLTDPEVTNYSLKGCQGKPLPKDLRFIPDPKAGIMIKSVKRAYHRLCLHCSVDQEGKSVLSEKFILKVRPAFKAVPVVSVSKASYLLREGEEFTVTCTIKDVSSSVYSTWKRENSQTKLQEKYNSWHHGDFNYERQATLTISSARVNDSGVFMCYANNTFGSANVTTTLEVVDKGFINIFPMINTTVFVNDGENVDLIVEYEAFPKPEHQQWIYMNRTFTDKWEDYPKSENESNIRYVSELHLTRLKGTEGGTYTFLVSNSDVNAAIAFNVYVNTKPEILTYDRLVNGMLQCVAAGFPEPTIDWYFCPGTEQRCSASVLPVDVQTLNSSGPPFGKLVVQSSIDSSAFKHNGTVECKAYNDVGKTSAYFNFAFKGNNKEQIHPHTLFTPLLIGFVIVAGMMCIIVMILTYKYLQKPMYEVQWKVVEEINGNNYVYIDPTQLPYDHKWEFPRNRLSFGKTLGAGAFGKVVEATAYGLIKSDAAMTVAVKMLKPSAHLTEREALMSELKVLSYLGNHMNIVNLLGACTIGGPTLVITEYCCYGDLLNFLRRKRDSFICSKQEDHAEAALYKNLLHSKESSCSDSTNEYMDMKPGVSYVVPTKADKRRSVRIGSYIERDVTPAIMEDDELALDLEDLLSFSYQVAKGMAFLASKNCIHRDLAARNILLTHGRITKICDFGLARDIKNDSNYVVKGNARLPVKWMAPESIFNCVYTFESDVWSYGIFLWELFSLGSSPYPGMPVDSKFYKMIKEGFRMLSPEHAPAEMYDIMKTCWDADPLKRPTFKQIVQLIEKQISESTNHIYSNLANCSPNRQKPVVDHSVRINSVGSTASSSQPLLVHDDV

[9] = target: T1, Macrophage colony-stimulating factor 1 receptor; details: 1 uM
[10] = target: Hepatocyte growth factor receptor (Homo sapiens) (UniProt P08581); experiment: Inhibition of c-Met at 1 uM by radiometric method
[11] = target: 3-phosphoinositide-dependent protein kinase 1 (Homo sapiens) (UniProt O15530); experiment: Inhibition of PDK1 at 1 uM by radiometric method
[12] = target: Receptor-type tyrosine-protein kinase FLT3 (Homo sapiens) (UniProt P36888); experiment: Inhibition of FLT3 at 1 uM by radiometric method
[13] = target: Glycogen synthase kinase-3 beta (Homo sapiens) (UniProt P49841); experiment: Inhibition of GSK3B at 1 uM by radiometric method
[14] = target: Tyrosine-protein kinase Mer (Homo sapiens) (UniProt Q12866); experiment: Inhibition of MERTK at 1 uM by KINOMEscan binding assay
[15] = target: Cyclin-dependent kinase 2/cyclin A (Homo sapiens) (UniProt P24941+P20248+P78396); experiment: Inhibition of CDK2/cyclinA at 1 uM by radiometric method; type: protein-complex assay
[16] = target: Epidermal growth factor receptor (Homo sapiens) (UniProt P00533); experiment: Inhibition of EGFR at 1 uM by radiometric method
[17] = target: Phosphatidylinositol 5-phosphate 4-kinase type-2 gamma (Homo sapiens) (UniProt Q8TBX8); experiment: Inhibition of PIP5K2C at 1 uM by KINOMEscan binding assay
[18] = target: Fibroblast growth factor receptor 1 (Homo sapiens) (UniProt P11362); experiment: Inhibition of FGFR1 at 1 uM by radiometric method
Chain of Fibroblast growth factor receptor 1 (Homo sapiens) (P11362 22-822 limits assumed): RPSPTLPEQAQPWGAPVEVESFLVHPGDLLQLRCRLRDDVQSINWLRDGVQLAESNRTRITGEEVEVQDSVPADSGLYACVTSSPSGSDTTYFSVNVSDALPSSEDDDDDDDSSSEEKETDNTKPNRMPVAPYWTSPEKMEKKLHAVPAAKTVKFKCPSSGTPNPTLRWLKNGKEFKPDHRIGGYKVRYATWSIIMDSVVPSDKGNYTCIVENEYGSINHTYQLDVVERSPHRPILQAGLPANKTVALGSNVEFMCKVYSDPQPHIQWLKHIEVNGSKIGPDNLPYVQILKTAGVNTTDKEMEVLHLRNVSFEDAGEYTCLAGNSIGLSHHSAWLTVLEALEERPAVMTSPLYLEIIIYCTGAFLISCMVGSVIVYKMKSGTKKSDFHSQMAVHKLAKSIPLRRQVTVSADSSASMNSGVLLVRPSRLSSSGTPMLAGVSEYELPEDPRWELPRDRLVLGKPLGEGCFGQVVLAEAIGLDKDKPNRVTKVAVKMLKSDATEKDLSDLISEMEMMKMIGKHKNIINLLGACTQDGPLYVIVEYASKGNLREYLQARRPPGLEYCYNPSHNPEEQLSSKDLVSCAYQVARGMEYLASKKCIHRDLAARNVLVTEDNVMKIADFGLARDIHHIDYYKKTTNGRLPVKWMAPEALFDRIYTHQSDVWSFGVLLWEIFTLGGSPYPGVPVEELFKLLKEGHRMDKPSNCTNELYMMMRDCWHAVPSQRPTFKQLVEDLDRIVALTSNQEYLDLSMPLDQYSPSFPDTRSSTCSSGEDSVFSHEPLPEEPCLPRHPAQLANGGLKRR

[19] = target: Muscle, skeletal receptor tyrosine-protein kinase (Homo sapiens) (UniProt O15146); experiment: Inhibition of MUSK at 1 uM by KINOMEscan binding assay
[20] = target: Insulin-like growth factor 1 receptor (Homo sapiens) (UniProt P08069); experiment: Inhibition of IGF1R at 1 uM by radiometric method
[21] = target: RAF proto-oncogene serine/threonine-protein kinase (Homo sapiens) (UniProt P04049); experiment: Inhibition of c-Raf at 1 uM by radiometric method
Chain of RAF proto-oncogene serine/threonine-protein kinase (Homo sapiens) (P04049 whole entry): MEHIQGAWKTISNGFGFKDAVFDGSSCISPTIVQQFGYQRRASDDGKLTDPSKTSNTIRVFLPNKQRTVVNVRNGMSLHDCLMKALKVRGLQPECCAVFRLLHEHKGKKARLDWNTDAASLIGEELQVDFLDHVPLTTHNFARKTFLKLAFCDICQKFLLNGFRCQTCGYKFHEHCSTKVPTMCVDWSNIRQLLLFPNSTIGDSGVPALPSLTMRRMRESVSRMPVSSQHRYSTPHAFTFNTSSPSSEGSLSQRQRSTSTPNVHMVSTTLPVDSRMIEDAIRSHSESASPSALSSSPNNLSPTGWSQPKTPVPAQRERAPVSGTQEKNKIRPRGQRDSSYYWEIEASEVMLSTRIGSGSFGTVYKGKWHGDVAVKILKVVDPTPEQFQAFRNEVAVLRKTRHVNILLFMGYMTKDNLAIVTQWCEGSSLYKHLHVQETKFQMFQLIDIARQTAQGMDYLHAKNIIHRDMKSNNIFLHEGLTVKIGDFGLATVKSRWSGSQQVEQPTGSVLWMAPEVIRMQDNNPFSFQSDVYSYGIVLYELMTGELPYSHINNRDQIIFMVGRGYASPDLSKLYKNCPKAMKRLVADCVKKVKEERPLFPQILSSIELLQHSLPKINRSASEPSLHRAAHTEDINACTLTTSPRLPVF

[22] = target: ALK tyrosine kinase receptor (Homo sapiens) (UniProt Q9UM73); experiment: Inhibition of ALK at 1 uM by radiometric method
Chain of ALK tyrosine kinase receptor (Homo sapiens) (Q9UM73 19-1620 limits assumed): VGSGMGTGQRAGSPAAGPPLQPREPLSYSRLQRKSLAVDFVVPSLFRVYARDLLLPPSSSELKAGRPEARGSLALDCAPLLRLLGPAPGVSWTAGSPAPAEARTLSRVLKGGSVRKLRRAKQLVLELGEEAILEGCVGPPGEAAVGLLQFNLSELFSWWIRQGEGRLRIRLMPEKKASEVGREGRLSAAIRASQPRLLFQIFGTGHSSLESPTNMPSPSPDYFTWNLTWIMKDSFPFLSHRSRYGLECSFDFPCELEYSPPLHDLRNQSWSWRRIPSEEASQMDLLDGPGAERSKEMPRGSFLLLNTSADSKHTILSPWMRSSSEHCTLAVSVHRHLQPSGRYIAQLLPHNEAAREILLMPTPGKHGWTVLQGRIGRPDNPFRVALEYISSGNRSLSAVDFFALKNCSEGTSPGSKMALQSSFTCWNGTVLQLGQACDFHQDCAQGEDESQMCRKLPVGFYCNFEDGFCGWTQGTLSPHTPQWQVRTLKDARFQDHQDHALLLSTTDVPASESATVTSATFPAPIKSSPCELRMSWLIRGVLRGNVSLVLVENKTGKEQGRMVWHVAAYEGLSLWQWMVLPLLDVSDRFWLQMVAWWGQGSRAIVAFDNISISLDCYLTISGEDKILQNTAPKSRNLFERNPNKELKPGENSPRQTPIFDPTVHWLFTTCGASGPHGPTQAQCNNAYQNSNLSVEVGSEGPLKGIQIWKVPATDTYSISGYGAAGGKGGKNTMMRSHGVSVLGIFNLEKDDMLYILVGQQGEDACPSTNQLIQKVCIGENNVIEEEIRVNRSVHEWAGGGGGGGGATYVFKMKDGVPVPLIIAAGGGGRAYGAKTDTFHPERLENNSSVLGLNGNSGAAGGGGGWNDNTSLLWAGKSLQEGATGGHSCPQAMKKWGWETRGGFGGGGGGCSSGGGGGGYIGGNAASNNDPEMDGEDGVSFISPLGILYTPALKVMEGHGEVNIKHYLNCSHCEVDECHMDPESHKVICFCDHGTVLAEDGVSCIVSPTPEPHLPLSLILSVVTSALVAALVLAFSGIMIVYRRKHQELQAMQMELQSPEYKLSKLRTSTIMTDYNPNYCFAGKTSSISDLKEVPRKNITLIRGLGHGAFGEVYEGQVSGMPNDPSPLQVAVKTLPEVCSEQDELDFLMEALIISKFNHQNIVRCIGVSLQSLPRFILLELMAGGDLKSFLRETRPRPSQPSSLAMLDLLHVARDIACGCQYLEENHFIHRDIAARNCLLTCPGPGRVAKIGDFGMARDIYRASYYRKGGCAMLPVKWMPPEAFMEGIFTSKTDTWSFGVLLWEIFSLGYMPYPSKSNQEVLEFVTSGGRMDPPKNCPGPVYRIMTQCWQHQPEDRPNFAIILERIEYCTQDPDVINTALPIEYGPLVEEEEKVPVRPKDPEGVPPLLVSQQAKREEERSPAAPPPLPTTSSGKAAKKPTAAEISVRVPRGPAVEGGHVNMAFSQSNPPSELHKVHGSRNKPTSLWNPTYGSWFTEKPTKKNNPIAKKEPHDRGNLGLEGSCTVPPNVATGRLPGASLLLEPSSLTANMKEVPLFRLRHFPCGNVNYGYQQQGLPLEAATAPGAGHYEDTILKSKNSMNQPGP

[23] = target: Phosphorylase b kinase gamma catalytic chain, skeletal muscle/heart isoform (Homo sapiens) (UniProt Q16816); experiment: Inhibition of PHKG1 at 1 uM by KINOMEscan binding assay
[24] = test system: Epidermal growth factor receptor (Homo sapiens), P00533 [T790M]; experiment: Inhibition of EGFR T790M mutant at 1 uM by radiometric method; type: protein assay
[25] = target: Rhodopsin kinase GRK7 (Homo sapiens) (UniProt Q8WTQ7); experiment: Inhibition of GRK7 at 1 uM by KINOMEscan binding assay
HT-29 = experiment: Antiproliferative activity against human HT-29 cells after 72 hrs by cell titer 96 assay; type: functional, cell-based; details: HT-29, 72 h
[26] = target: T3, Aurora kinase A (Homo sapiens) (UniProt O14965); experiment: Inhibition of aurora A in human HCT116 cells assessed as reduction of phosphorylated histone H3 at ser10 level measured at 1.25 to 40 uM after 3 hrs by Western blot analysis; type: cell-based; details: HCT-116
T3 sequence (whole entry): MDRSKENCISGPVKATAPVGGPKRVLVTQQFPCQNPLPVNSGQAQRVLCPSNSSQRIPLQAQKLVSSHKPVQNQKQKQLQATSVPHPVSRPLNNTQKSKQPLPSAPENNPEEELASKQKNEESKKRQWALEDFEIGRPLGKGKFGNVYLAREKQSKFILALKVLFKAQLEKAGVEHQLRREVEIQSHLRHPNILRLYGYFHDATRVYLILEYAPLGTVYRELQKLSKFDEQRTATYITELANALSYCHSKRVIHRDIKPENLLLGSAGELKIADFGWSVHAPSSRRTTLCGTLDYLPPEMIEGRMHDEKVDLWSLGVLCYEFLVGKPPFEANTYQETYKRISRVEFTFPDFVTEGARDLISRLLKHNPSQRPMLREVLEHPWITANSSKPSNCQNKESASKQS
How it was run: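 HCT-116 cells were synchronized at G2/M with 200 ng/mL nocodazole for 17 h, then given inhibitor for a further 3.0 h. Cells were PBS-washed, boiled in 2× SDS sample buffer, and run on SDS-PAGE with immunoblotting. Rabbit antibodies detected pT288 Aurora A, total Aurora A, pS10 histone H3 and total H3; β-actin served as loading control.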

[27] = target: PI3K p110 beta/p85 alpha (Homo sapiens) (UniProt P27986+P42338); experiment: Inhibition of PI3K (p110beta/p85-alpha) at 1 uM by radiometric method; type: protein-complex assay
[28] = target: T2, Mast/stem cell growth factor receptor Kit; experiment: Inhibition of c-Kit at 1 uM by radiometric method
[29] = target: RAC-alpha serine/threonine-protein kinase (Homo sapiens) (UniProt P31749); experiment: Inhibition of AKT1 at 1 uM by radiometric method
[30] = target: Ephrin type-A receptor 1 (Homo sapiens) (UniProt P21709); experiment: Inhibition of EPHA1 at 1 uM by radiometric method
[31] = target: Proto-oncogene tyrosine-protein kinase receptor Ret (Homo sapiens) (UniProt P07949); experiment: Inhibition of RET at 1 uM by KINOMEscan binding assay

Row | inhibition [1] [%] | residual activity [2] [%] | residual activity [3] [%] | inhibition [4] [%] | inhibition [5] [%] | residual activity [6] [%] | IC50 [7] [nM] | IC50 [8] [nM] | inhibition [9] [%] | inhibition [10] [%] | inhibition [11] [%] | inhibition [12] [%] | inhibition [13] [%] | residual activity [14] [%] | inhibition [15] [%] | inhibition [16] [%] | residual activity [17] [%] | inhibition [18] [%] | residual activity [19] [%] | inhibition [20] [%] | SMILES | also measured
1 | 17 | < 10 | < 10 | 33 | 9 | < 10 | > 1000 | > 1000 | 34 | 32 | 24 | 97 | 47 | < 10 | 71 | 5 | < 10 | 77 | < 10 | 24 | CCOC(=O)CCc1c(/C=C2\C(=O)Nc3ccc(NS(=O)(=O)c4ccccc4)cc32)[nH]c2c1C(=O)CCC2 | inhibition [21]: -8%; inhibition [22]: 80%; residual activity [23]: < 10%; inhibition [24]: 14%; residual activity [25]: < 10%; IC50 (HT-29): 3230 nM; inhibition [26]: Active; inhibition [27]: 1%; inhibition [28]: 41%; inhibition [29]: 11%; inhibition [30]: 29%; residual activity [31]: < 10%
2 | 56 | < 10 | < 10 | 12 | 25 | < 10 | < 1000 | < 1000 | 56 | 32 | 11 | 95 | 24 | < 10 | 46 | 4 | < 10 | 41 | < 10 | 6 | CN(C)CCCc1c(/C=C2\C(=O)Nc3ccc(NS(=O)(=O)c4ccccc4)cc32)[nH]c2c1C(=O)CCC2 | inhibition [21]: -7%; inhibition [22]: 85%; residual activity [23]: < 10%; inhibition [24]: 8%; residual activity [25]: < 10%; IC50 (HT-29): 2970 nM; inhibition [26]: Active; inhibition [27]: -2%; inhibition [28]: 65%; inhibition [29]: 9%; inhibition [30]: 24%; residual activity [31]: < 10%

Source: ChEMBL document CHEMBL1212904, “Discovery of pyrrole-indoline-2-ones as Aurora kinase inhibitors with a different inhibition profile” (J Med Chem, 2010)
